How the values were obtained:
[1] = system: Enterovirus A71; test: Antiviral activity against human enterovirus 71 BrCr infected in human RD cells measured by colorometric based MTS/PMS method; type: functional, organism-based; settings: Enterovirus A
How it was run: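 EV71 BrCr in confluent RD cells (MEM, 10% heat-inactivated FBS) infected with ~100 CCID50 and given a compound dilution series. Incubation was 3 days at 37 °C, 5% CO2, with residual viability read by MTS. EC50 is the concentration giving 50% antiviral effect. Toxicity was run in parallel on treated uninfected cells. Values are means of ≥2 independent experiments.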

[2] = system: Enterovirus A71; test: Antiviral activity against human Enterovirus 71 BrCr infected in human RD cells assessed as reduction of virus induced cytopathic effect incubated for 3 days by MTS assay; type: functional, organism-based; settings: Enterovirus A, 72 h
How it was run: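 Confluent RD cells (EMEM, 10% heat-inactivated FBS) are infected with ~100 CCID50 of EV71 BrCr and treated with a compound dilution series. After 3 days at 37 °C, 5% CO2, residual viability is measured by MTS. EC50 is the concentration giving 50% antiviral effect, from at least 2–3 independent experiments.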

[3] = Cytotoxicity against human RD cells by MTS assay; type: toxicity, cell-based
How it was run: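 Treated, uninfected RD or HeLa cells are run alongside the matching enterovirus CPE assays, with viability read by MTS. CC50 is the concentration giving a 50% adverse effect on host cells.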

[4] = Selectivity index, ratio of CC50 for human RD cells to EC50 for antiviral activity against human Enterovirus 71; type: toxicity; settings: read-out: Ratio CC50/EC50
How it was run: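 SI is calculated as CC50 on uninfected RD cells divided by EC50 in the 3-day EV71 BrCr CPE-reduction MTS assay.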

[5] = system: SARS-CoV-2; test: Antiviral activity against SARS-CoV-2 BetaCoV/Belgium/GHB-03021/2020 infected in african green monkey Vero cells assessed as decline in virus induced cytopathogenicity measured after 4 days by argon laser scanning microscopic analysis; type: functional, organism-based; settings: Severe acute respiratory syndrome coronavirus 2, BetaCoV/Belgium/GHB-03021/2020, Vero, 96 h
[6] = system: Zika virus; test: Antiviral activity against ZIKV MR766 infected in african green monkey Vero E6 cells assessed as decline in virus induced cytopathogenicity measured after 5 days by MTS based microscopic analysis; type: functional, organism-based; settings: MR766, Vero C1008, 120 h
How it was run: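 Vero E6 cells (10^4/well) are seeded in MEM with 2% FCS and left to adhere overnight. Cells are then infected with ZIKV MR766 (passaged in C6/36 cells) and given 2-fold serial compound dilutions. After 5 days, CPE is scored by MTS and by microscopy of fixed, stained cells. EC50 is the 50% antiviral effect.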

[7] = Cytotoxicity against african green monkey Vero E6 cells by MTS assay; type: toxicity, cell-based, Vero C1008; settings: chlorocebus sabaeus
How it was run: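 Cytotoxicity is measured on treated, uninfected Vero E6 cells in parallel with the antiviral assays, using a standard MTS assay. CC50 is the concentration causing a 50% adverse effect on host cells.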

[8] = system: Enterovirus A71; test: Antiviral activity against human enterovirus 71; type: functional, organism-based; settings: Enterovirus A
[9] = system: Enterovirus A71; test: Antiviral activity against human enterovirus 71 87-2008; type: functional, organism-based; settings: Enterovirus A

SMILES | EC50 [1] [nM] | EC50 [2] [nM] | CC50 [3] [nM] | selectivity ratio [4] | EC50 [5] [nM] | EC50 [6] [nM] | CC50 [7] [nM] | EC50 [8] [nM] | EC50 [9] [nM]
OC[C@H]1O[C@@H](n2cnc3c(NCc4cccc(C(F)(F)F)c4)ncnc32)[C@H](O)[C@@H]1O | 68 | 36 | > 100000 | > 2770 | > 100000 | > 100000 | > 100000 | – | –
OC[C@H]1O[C@@H](n2cnc3c(NCc4ccccc4)ncnc32)[C@H](O)[C@@H]1O [N6-BENZYLADENOSINE] | – | – | – | – | – | – | – | 280 | –
CCC(CC)COC(=O)[C@H](C)N[P@](=O)(OC[C@H]1O[C@@](C#N)(c2ccc3c(N)ncnn23)[C@H](O)[C@@H]1O)Oc1ccccc1 | – | – | – | – | 58 | – | > 10000 | – | 991

— ChEMBL document CHEMBL5346868 (Eur J Med Chem, 2023)
